PMC6105922 (Rheumatology (Oxford, England), 2018)

How the values were obtained:
[1] = tested on: serum urate (sUA); assay: Serum urate; format: in vivo, human; details: for Proportion of subjects with sUA ⩽6.0 mg/dl at 4 h after treatment: pooled cohorts
[2] = tested on: urinary uric acid; assay: Urinary uric acid excretion; format: in vivo, human; details: for FEUA (fractional excretion of uric acid) relative to baseline: data not shown; for Mean maximum ReUR (urinary uric acid excretion rate) relative to baseline: in vivo
How it was run: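 Oral dosing was once daily after breakfast over 7-day periods in hyperuricaemic Japanese men. Total-catch urine was collected on days −1, 7, 14, 21 and 28, with 240 ml water drunk on rising, within 2 h before dosing. The urinary uric acid excretion rate (mg/h) and fractional excretion (%) were calculated per 24-h collection and compared with baseline.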

[3] = Plasma and urine pharmacokinetics of verinurad; format: in vivo; details: human, oral
How it was run: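 Japanese men with gout or asymptomatic hyperuricaemia (sUA ≥8 mg/dl) took oral drug once daily after breakfast, alone or with febuxostat 10, 20 or 40 mg, over 7-day periods. Serial plasma and total-catch urine were taken on days −1, 7, 14, 21 and 28. Plasma was protein-precipitated and urine water-diluted, both assayed by HPLC-MS/MS.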

[4] = Safety: adverse events, serum creatinine, laboratory evaluations; format: in vivo, human
How it was run: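 Males aged 21–65 were dosed orally once daily after breakfast for 7-day periods and followed to day 42. Monitoring covered adverse events (MedDRA v18.0), clinical laboratory tests including serum creatinine, vital signs, ECGs and physical examinations. An independent committee was to adjudicate serious renal events. Clinically relevant laboratory abnormalities were graded by Rheumatology Common Toxicity Criteria v2.0. Results are descriptive, in everyone given at least one dose.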

Row | Compound | Subjects achieving sUA ⩽6.0 mg/dl 4 h after treatment ([1]; benzbromarone 50 mg alone) | sUA-lowering effect ([1]; benzbromarone 50 mg, Cohort 6) | Proportion of subjects with sUA ⩽6.0 mg/dl at 4 h after treatment ([1]; febuxostat 10 mg alone) [%] | Proportion of subjects with sUA ⩽6.0 mg/dl at 4 h after treatment ([1]; febuxostat 40 mg alone) [%] | FEUA (fractional excretion of uric acid) relative to baseline [2] | Mean maximum ReUR (urinary uric acid excretion rate) relative to baseline [2] | Subjects achieving sUA ⩽6.0 mg/dl 4 h after treatment ([1]; verinurad 10 or 15 mg alone) | half-life ([3]; plasma, mean t½, varying verinurad doses alone or in combination with febuxostat) [min] | CL renal ([3]; urine and plasma) [mL/min] | Subjects with sCr elevation ⩾1.5 × baseline ([4]; verinurad 2.5 mg or verinurad 15 mg alone (cohort 5)) | Tolerability ([4]; verinurad 2.5 mg to 15 mg, no withdrawals due to adverse events)
1 | CCc1oc2ccccc2c1C(=O)c1cc(Br)c(O)c(Br)c1 [benzbromarone] | All subjects | generally similar in sUA-lowering effect to verinurad 5 mg combined with febuxostat 20 mg | – | – | – | – | – | – | – | – | –
2 | Cc1nc(-c2ccc(OCC(C)C)c(C#N)c2)sc1C(=O)O [febuxostat, reference compound] | – | – | 20.8 | 83.3 | reduced | reduced | – | – | – | – | –
3 | CC(C)(Sc1ccncc1-c1ccc(C#N)c2ccccc12)C(=O)O [verinurad] | – | – | – | – | increased in a dose-dependent manner | increased | All subjects | 780 to 1440 | 12.4 to 15.1 | Two subjects | well tolerated
